Test results from ChEMBL document CHEMBL1799983, “Anti-inflammatory and cytotoxic neoflavonoids and benzofurans from Pterocarpus santalinus” (J Nat Prod, 2011).
≈ marks a conversion by molar mass, not a printed value.

Columns and labels:
[1] = Antiinflammatory activity in human neutrophils assessed as inhibition of FMLP/CB-induced superoxide anion generation; type: functional, cell-based; conditions: Neutrophil
Procedure, shortened: (§1)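 IC50 (concentration giving 50% inhibition) in human neutrophils, reported as mean ± SEM, n = 3–5. LY294002, a phosphatidylinositol-3-kinase inhibitor, served as the positive control for both superoxide anion generation and elastase release.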

[2] = Antiinflammatory activity in human neutrophils assessed as inhibition of FMLP/CB-induced elastase release; type: functional, cell-based; conditions: Neutrophil; procedure, shortened: as §1
A549 = experiment: Cytotoxicity against human A549 cells by MTT assay; type: functional, cell-based
Procedure, shortened: (§2)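 Fractions and isolates were screened against the cancer cell lines by a colorimetric MTT assay run to an established protocol, with doxorubicin as the positive control.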

MCF7 = experiment: Cytotoxicity against human MCF7 cells by MTT assay; type: functional, cell-based; procedure, shortened: as §2
Neutrophil = experiment: Ratio of LY294002 IC50 to compound IC50 for FMLP/CB-induced elastase release in human neutrophils; type: functional
MDA-MB-231 = experiment: Cytotoxicity against human MDA-MB-231 cells by MTT assay; type: functional, cell-based; procedure, shortened: as §2
HepG2 = experiment: Cytotoxicity against human HepG2 cells by MTT assay; type: functional, cell-based; procedure, shortened: as §2
[3] = Cytotoxicity against human Hep3B cells by MTT assay; type: functional, cell-based, Hep 3B2; procedure, shortened: as §2
Ca9-22 = experiment: Cytotoxicity against human Ca9-22 cells by MTT assay; type: functional, cell-based; procedure, shortened: as §2
[4] = Antiinflammatory activity in human neutrophils assessed as inhibition of FMLP/CB-induced elastase release at 10 ug/ml; type: functional, Neutrophil; conditions: for inhibition at 10 µg/mL: Homo sapiens, Neutrophil
Procedure, shortened: (§3)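 Percentage inhibition in human neutrophils, measured at 10 μg/mL test concentration and reported as mean ± SEM (n = 3–5). Significance was tested against the control value at p < 0.05, 0.01 and 0.001. LY294002 was the positive control.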

[5] = Antiinflammatory activity in human neutrophils assessed as inhibition of FMLP/CB-induced superoxide anion generation at 10 ug/ml; type: functional, Neutrophil; procedure, shortened: as §3
[6] = Homo sapiens, A549, read-out: IC50
[7] = Homo sapiens, MCF7, read-out: IC50
[8] = Homo sapiens, MDA-MB-231, read-out: IC50
[9] = Homo sapiens, HepG2, read-out: IC50
[10] = Homo sapiens, Hep3B, read-out: IC50
[11] = Homo sapiens, Ca9-22, read-out: IC50

Row | SMILES | IC50 [1] [µg/mL] | IC50 [2] [µg/mL] | IC50 (A549; [6]) [µg/mL] | IC50 (MCF7; [7]) [µg/mL] | IC50 (MDA-MB-231; [8]) [µg/mL] | IC50 (HepG2; [9]) [µg/mL] | IC50 [3, 10] [µg/mL] | IC50 (Ca9-22; [11]) [µg/mL] | further results
1 | COc1cc2oc(-c3ccc(O)cc3)c(C)c2cc1O [PTEROLINUS B] | 0.19 (≈ 0.703 µM) | 47.8 (≈ 177 µM) | 2.34 (≈ 8.66 µM) | 1.74 (≈ 6.44 µM) | – | – | – | – | –
2 | COC1=CC(=O)C2(C(C)C(O)c3ccc(OC)c(O)c3)OC2C1=O (stereo not drawn) [PTEROLINUS D] | 0.29 (≈ 0.867 µM) | 1.06 (≈ 3.17 µM) | – | 3.31 (≈ 9.9 µM) | 4.89 (≈ 14.6 µM) | 4.33 (≈ 13 µM) | 2.08 (≈ 6.22 µM) | – | Ratio IC50 (Neutrophil): 1.9
3 | COc1ccc(C(=O)c2cc(O)c(OC)cc2O)cc1O [MELANOXOIN] | – | 3.62 (≈ 12.5 µM) | – | – | – | – | – | 0.46 (≈ 1.58 µM) | –
4 | COc1ccc(-c2c(C)oc3cc(OC)c(O)cc23)cc1O [PTEROLINUS A] | 0.33 (≈ 1.1 µM) | 2.54 (≈ 8.46 µM) | – | – | – | – | – | – | IC50 (A549; a549): Not Active; IC50 (Ca9-22; ca9-22): Not Active; IC50 (MDA-MB-231; mda-mb-231): Not Active; IC50 (MCF7; mcf7): Not Active; IC50 (HepG2; hepg2): Not Active; IC50 ([3]; hep 3b2): Not Active
5 | COc1ccc(-c2cc(=O)oc3cc(OC)c(O)cc23)cc1O [MELANNEIN] | 3.18 (≈ 10.1 µM) | – | > 17.1 | > 17.1 | > 17.1 | > 17.1 | > 17.1 | > 17.1 | inhibition at 10 µg/mL [4]: -1.53%
6 | C=C[C@H](C1=CC(=O)C(OC)=CC1=O)c1ccc(OC)c(O)c1 | 0.47 (≈ 1.57 µM) | 1.44 (≈ 4.8 µM) | – | – | 3.34 (≈ 11.1 µM) | – | 2.39 (≈ 7.96 µM) | – | –
7 | COc1cc(C2CCOc3cc(OC)c(O)cc32)ccc1O (stereo not drawn) [PTEROLINUS J] | 2.1 (≈ 6.95 µM) | – | > 17.1 | > 17.1 | > 17.1 | > 17.1 | > 17.1 | > 17.1 | inhibition at 10 µg/mL [4]: 16.6%
8 | C=C[C@@H](c1ccc(OC)c(O)c1)c1cc(O)c(C(=O)OC)cc1O [PTEROLINUS F] | – | 3.22 (≈ 9.75 µM) | 11.1 (≈ 33.6 µM) | 11.1 (≈ 33.6 µM) | 11.1 (≈ 33.6 µM) | 11.1 (≈ 33.6 µM) | 11.1 (≈ 33.6 µM) | 11.1 (≈ 33.6 µM) | –
9 | C=C[C@H](C1=CC(O)(CC(C)=O)C(OC)=CC1=O)c1ccc(OC)c(O)c1 (single isomer, unassigned) [PTEROLINUS HB] | – | – | – | – | 2.85 (≈ 7.95 µM) | 3.65 (≈ 10.2 µM) | – | – | inhibition at 10 µg/mL ([5]; Homo sapiens, Neutrophil): 29.4%; inhibition (INH) [4]: 19.53%
10 | O=c1cc(N2CCOCC2)oc2c(-c3ccccc3)cccc12 [LY-294002] | 1.18 (≈ 3.84 µM) | 1.99 (≈ 6.47 µM) | – | – | – | – | – | – | –
11 | COc1ccc([C@H]2Oc3cc(OC)c(O)cc3[C@@H]2C)cc1O [MELANOXIN] | 0.69 (≈ 2.28 µM) | – | 7.7 (≈ 25.5 µM) | 7.7 (≈ 25.5 µM) | 7.7 (≈ 25.5 µM) | 7.7 (≈ 25.5 µM) | 7.7 (≈ 25.5 µM) | 7.7 (≈ 25.5 µM) | inhibition at 10 µg/mL [4]: 33.3%
12 | C=C[C@H](C1=CC(O)(CC(C)=O)C(OC)=CC1=O)c1ccc(OC)c(O)c1 (single isomer, unassigned; epimer 2) [PTEROLINUS HB] | – | – | 3.97 (≈ 11.1 µM) | – | – | – | – | – | inhibition (INH) [5]: 34.15%; inhibition (INH) [4]: 2.84%
13 | COc1ccc([C@H]2Oc3cc(OC)c(OC)cc3[C@@H]2C)cc1O [PTEROLINUS C] | 2.28 (≈ 7.21 µM) | – | > 19.4 | > 19.4 | > 19.4 | > 19.4 | > 19.4 | > 19.4 | inhibition at 10 µg/mL [4]: 9.73%
14 | COC1=CC(=O)C([C@@H](C)[C@@H](O)c2ccc(OC)c(O)c2)=CC1=O [PTEROLINUS E] | – | 2.13 (≈ 6.69 µM) | 6.96 (≈ 21.9 µM) | 6.96 (≈ 21.9 µM) | 6.96 (≈ 21.9 µM) | 6.96 (≈ 21.9 µM) | 6.96 (≈ 21.9 µM) | 6.96 (≈ 21.9 µM) | –
15 | COc1ccc(-c2oc3cc(OC)c(O)cc3c2C)cc1O [DEHYDROMELANOXIN] | 0.73 (≈ 2.43 µM) | 3.69 (≈ 12.3 µM) | – | – | – | – | – | – | IC50 (A549; a549): Not Active; IC50 (Ca9-22; ca9-22): Not Active; IC50 (MDA-MB-231; mda-mb-231): Not Active; IC50 (MCF7; mcf7): Not Active; IC50 (HepG2; hepg2): Not Active; IC50 ([3]; hep 3b2): Not Active
